Key:
[1] = biological target: T1, Substance-K receptor (Rattus norvegicus) (UniProt P16610); experiment: Antagonist activity at NK2 receptor in rat urinary bladder assessed as effect on beta-Ala8]NKA(4-10)-induced mechanical activity; assay type: functional; details: filed as antagonist
T1 sequence (whole entry): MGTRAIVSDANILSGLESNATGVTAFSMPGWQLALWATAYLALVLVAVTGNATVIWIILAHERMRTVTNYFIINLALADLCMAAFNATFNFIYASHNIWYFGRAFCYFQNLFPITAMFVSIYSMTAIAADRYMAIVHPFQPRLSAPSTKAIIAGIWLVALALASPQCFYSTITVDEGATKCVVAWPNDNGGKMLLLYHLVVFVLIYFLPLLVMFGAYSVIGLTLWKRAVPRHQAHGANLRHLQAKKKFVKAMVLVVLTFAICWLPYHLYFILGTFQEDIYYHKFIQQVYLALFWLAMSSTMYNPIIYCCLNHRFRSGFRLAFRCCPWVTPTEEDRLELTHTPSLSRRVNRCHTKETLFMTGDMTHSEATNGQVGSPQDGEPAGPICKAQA
Procedure, shortened: (§1)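 Isolated smooth muscle strips were held in oxygenated (96% O2/4% CO2) Krebs–Henseleit at NaCl 119, NaHCO3 25, KH2PO4 1.2, MgSO4 1.5, CaCl2 2.5, KCl 4.7 and glucose 11 mM. Cumulative agonist concentration–response curves were run after 15 min antagonist incubation. pKB = log(dose ratio − 1) − log[antagonist], as the mean of individual values.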

[2] = biological target: T2, Substance-K receptor (Homo sapiens, UniProt P21452); experiment: Displacement of [125I]neurokinin A from human NK2 receptor expressed in CHOK1 cells; assay type: cell-based, CHO-K1
T2 sequence (P21452 whole entry): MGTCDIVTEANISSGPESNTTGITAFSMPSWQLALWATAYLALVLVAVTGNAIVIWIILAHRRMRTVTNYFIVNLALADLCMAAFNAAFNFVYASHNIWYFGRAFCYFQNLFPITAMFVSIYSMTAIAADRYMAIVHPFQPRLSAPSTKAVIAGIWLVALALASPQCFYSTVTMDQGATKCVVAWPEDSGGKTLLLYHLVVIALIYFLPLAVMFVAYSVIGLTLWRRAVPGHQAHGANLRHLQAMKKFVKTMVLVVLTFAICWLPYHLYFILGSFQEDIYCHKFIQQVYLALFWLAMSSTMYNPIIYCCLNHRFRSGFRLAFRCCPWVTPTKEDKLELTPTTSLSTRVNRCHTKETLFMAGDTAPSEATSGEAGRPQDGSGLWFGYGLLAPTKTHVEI
Procedure, shortened: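 Competition binding was run on membranes of cells stably transfected with the human receptor: U-373MG for NK-1, CHO-K1 for NK-2 and NK-3. NK-1 used [3H][Sar9]SP sulfone at 1.2 nM. Affinity is given as pKi (−log Ki).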

[3] = biological target: T3, Substance-K receptor (Oryctolagus cuniculus) (UniProt P79218); experiment: Antagonist activity at NK2 receptor in rabbit pulmonary artery assessed as effect on neurokinin A-induced mechanical activity; assay type: functional; details: filed as antagonist; procedure, shortened: as §1
T3 sequence (whole entry): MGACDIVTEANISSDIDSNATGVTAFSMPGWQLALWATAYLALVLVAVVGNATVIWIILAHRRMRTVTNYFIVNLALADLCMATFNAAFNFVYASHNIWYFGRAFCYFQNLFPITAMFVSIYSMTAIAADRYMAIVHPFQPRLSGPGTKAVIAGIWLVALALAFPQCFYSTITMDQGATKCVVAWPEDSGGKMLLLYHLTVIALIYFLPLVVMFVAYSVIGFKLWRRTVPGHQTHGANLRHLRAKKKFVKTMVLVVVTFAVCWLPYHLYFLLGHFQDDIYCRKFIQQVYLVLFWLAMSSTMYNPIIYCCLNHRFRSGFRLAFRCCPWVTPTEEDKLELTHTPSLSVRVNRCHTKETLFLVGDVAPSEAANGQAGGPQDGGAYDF

Row | SMILES | pKb [1] | Ki [2] | pKb [3]
1 | O=C1C[C@@H](NC2CCSCC2)C(=O)NC[C@@H](Cc2ccccc2)NC(=O)[C@H](Cc2ccccc2)NC(=O)[C@H](Cc2c[nH]c3ccccc23)N1 | 7.8 | 0.1 nM (antagonist) | 
2 | NC1CCN([C@@H]2CC(=O)N[C@@H](Cc3c[nH]c4ccccc34)C(=O)N[C@@H](Cc3ccccc3)C(=O)N[C@H](Cc3ccccc3)CNC2=O)CC1 | 8.5 | 5.01 nM (antagonist) | 
3 | CC(=O)N1CCN([C@@H]2CC(=O)N[C@@H](Cc3c[nH]c4ccccc34)C(=O)N[C@@H](Cc3ccccc3)C(=O)N[C@H](Cc3ccccc3)CNC2=O)CC1 | 9.6 | 0.126 nM (antagonist) | 
4 | CN(C1CCOCC1)[C@@H]1CC(=O)N[C@@H](Cc2c[nH]c3ccccc23)C(=O)N[C@@H](Cc2ccccc2)C(=O)N[C@H](Cc2ccccc2)CNC1=O | 8.8 | 0.158 nM (antagonist) | 
5 | CN1CCC(N[C@@H]2CC(=O)N[C@@H](Cc3c[nH]c4ccccc34)C(=O)N[C@@H](Cc3ccccc3)C(=O)N[C@H](Cc3ccccc3)CNC2=O)CC1 | 9 | 0.2 nM (antagonist) | 
6 | O=C1C[C@@H](N2CCC(N3CCCCC3)CC2)C(=O)NC[C@@H](Cc2ccccc2)NC(=O)[C@H](Cc2ccccc2)NC(=O)[C@H](Cc2c[nH]c3ccccc23)N1 | 8.9 | 0.2 nM (antagonist) | 
7 | CS(=O)(=O)N1CCN([C@@H]2CC(=O)N[C@@H](Cc3c[nH]c4ccccc34)C(=O)N[C@@H](Cc3ccccc3)C(=O)N[C@H](Cc3ccccc3)CNC2=O)CC1 | 9.3 | 3.16 nM (antagonist) | 
8 | CS(=O)(=O)N1CCC(N[C@@H]2CC(=O)N[C@@H](Cc3c[nH]c4ccccc34)C(=O)N[C@@H](Cc3ccccc3)C(=O)N[C@H](Cc3ccccc3)CNC2=O)CC1 | 9.5 | 0.0631 nM (antagonist) | 
9 | O=C1C[C@@H](NC(=O)CN2CCC(N3CC[S+]([O-])CC3)CC2)C(=O)NC[C@@H](Cc2ccccc2)NC(=O)[C@H](Cc2ccccc2)NC(=O)[C@H](Cc2c[nH]c3ccccc23)N1 | 9 | 0.251 nM (antagonist) | 
10 | O=C1C[C@H](NC2CCOCC2)C(=O)N[C@@H](Cc2c[nH]c3ccccc23)C(=O)N[C@@H](Cc2ccccc2)C(=O)N[C@H](Cc2ccccc2)CN1 | 7.8 | 6.31 nM (antagonist) | 
11 | O=C1CCC(=O)N[C@@H](Cc2c[nH]c3ccccc23)C(=O)N[C@@H](Cc2ccccc2)C(=O)N[C@H](Cc2ccccc2)CN1 | 8.3 |  | 
12 | O=C1C[C@@H](NC2CC[S+]([O-])CC2)C(=O)NC[C@@H](Cc2ccccc2)NC(=O)[C@H](Cc2ccccc2)NC(=O)[C@H](Cc2c[nH]c3ccccc23)N1 (stereo partly specified) | 9.1 | 0.0251 nM (antagonist) | 
13 | O=C1C[C@@H](N2CCC(N3CCOCC3)CC2)C(=O)NC[C@@H](Cc2ccccc2)NC(=O)[C@H](Cc2ccccc2)NC(=O)[C@H](Cc2c[nH]c3ccccc23)N1 | 8.9 | 0.2 nM (antagonist) | 
14 | CN1CCN([C@@H]2CC(=O)N[C@@H](Cc3c[nH]c4ccccc34)C(=O)N[C@@H](Cc3ccccc3)C(=O)N[C@H](Cc3ccccc3)CNC2=O)CC1 | 9.2 | 0.398 nM (antagonist) | 
15 | NS(=O)(=O)N1CCC(N[C@@H]2CC(=O)N[C@@H](Cc3c[nH]c4ccccc34)C(=O)N[C@@H](Cc3ccccc3)C(=O)N[C@H](Cc3ccccc3)CNC2=O)CC1 | 9.5 | 0.0501 nM (antagonist) | 
16 | O=C1C[C@@H](NC2CCOCC2)C(=O)N[C@@H](Cc2c[nH]c3ccccc23)C(=O)N[C@@H](Cc2ccccc2)C(=O)N[C@H](Cc2ccccc2)CN1 | 7.4 | 7.94 nM (antagonist) | 
17 | O=C1C[C@@H](NC2CCS(=O)(=O)CC2)C(=O)NC[C@@H](Cc2ccccc2)NC(=O)[C@H](Cc2ccccc2)NC(=O)[C@H](Cc2c[nH]c3ccccc23)N1 | 9.3 | 0.158 nM (antagonist) | 

Continued, values first:

Row | pKb [1] | Ki [2] | pKb [3] | SMILES
18 | 8.5 |  |  | O=C1C[C@@H](NC(=O)CN2CCOCC2)C(=O)NC[C@@H](Cc2ccccc2)NC(=O)[C@H](Cc2ccccc2)NC(=O)[C@H](Cc2c[nH]c3ccccc23)N1
19 | 8.7 | 0.316 nM (antagonist) |  | O=C1C[C@@H](NC(=O)CN2CC[S+]([O-])CC2)C(=O)NC[C@@H](Cc2ccccc2)NC(=O)[C@H](Cc2ccccc2)NC(=O)[C@H](Cc2c[nH]c3ccccc23)N1
20 | 8.7 | 3.98 nM (antagonist) |  | O=C1CC(NC(=O)[C@@H](O)[C@H](O)[C@@H](O[C@@H]2O[C@H](CO)[C@H](O)[C@H](O)[C@H]2O)[C@@H](O)CO)C(=O)NC[C@@H](Cc2ccccc2)NC(=O)[C@H](Cc2ccccc2)NC(=O)[C@H](Cc2c[nH]c3ccccc23)N1 (stereo partly specified)
21 | 8.8 | 0.398 nM (antagonist) |  | O=C1C[C@@H](NC[C@H](O)[C@@H](O)[C@H](O)[C@H](O)CO)C(=O)NC[C@@H](Cc2ccccc2)NC(=O)[C@H](Cc2ccccc2)NC(=O)[C@H](Cc2c[nH]c3ccccc23)N1
22 | 9.1 | 0.126 nM (antagonist) |  | O=C1C[C@@H](NC(=O)CN2CCC(O)CC2)C(=O)NC[C@@H](Cc2ccccc2)NC(=O)[C@H](Cc2ccccc2)NC(=O)[C@H](Cc2c[nH]c3ccccc23)N1
23 |  |  | 7.5 | N[C@H]1CC(=O)N[C@@H](Cc2c[nH]c3ccccc23)C(=O)N[C@@H](Cc2ccccc2)C(=O)N[C@H](Cc2ccccc2)CNC1=O
24 | 8.5 | 1.58 nM (antagonist) |  | CN1CCN(CC(=O)N[C@@H]2CC(=O)N[C@@H](Cc3c[nH]c4ccccc34)C(=O)N[C@@H](Cc3ccccc3)C(=O)N[C@H](Cc3ccccc3)CNC2=O)CC1
25 | 7.6 | 1.58 nM (antagonist) |  | CC(=O)N[C@H]1[C@H](NC(=O)CCC(=O)N[C@@H]2CC(=O)N[C@@H](Cc3c[nH]c4ccccc34)C(=O)N[C@@H](Cc3ccccc3)C(=O)N[C@H](Cc3ccccc3)CNC2=O)O[C@H](CO)C(O)[C@@H]1O (single isomer, unassigned)
26 | 7.7 | 25.1 nM (antagonist) |  | CC(=O)N[C@@H]1[C@@H](O)[C@H](O)[C@@H](CO)O[C@H]1NC(=O)C[C@H](NC(C)=O)C(=O)N[C@@H]1CC(=O)N[C@@H](Cc2c[nH]c3ccccc23)C(=O)N[C@@H](Cc2ccccc2)C(=O)N[C@H](Cc2ccccc2)CNC1=O
27 | 8.9 | 0.316 nM (antagonist) |  | O=C1C[C@@H](NC(=O)CN2CCC[C@H]2CO)C(=O)NC[C@@H](Cc2ccccc2)NC(=O)[C@H](Cc2ccccc2)NC(=O)[C@H](Cc2c[nH]c3ccccc23)N1
28 | 8.5 | 0.631 nM (antagonist) |  | O=C1C[C@@H](NC[C@H](O)[C@@H](O)[C@@H](O[C@H]2O[C@H](CO)[C@@H](O)[C@H](O)[C@H]2O)[C@H](O)CO)C(=O)NC[C@@H](Cc2ccccc2)NC(=O)[C@H](Cc2ccccc2)NC(=O)[C@H](Cc2c[nH]c3ccccc23)N1
29 | 8.1 | 2 nM (antagonist) |  | CC(=O)N[C@@H](CN[C@@H]1CC(=O)N[C@@H](Cc2c[nH]c3ccccc23)C(=O)N[C@@H](Cc2ccccc2)C(=O)N[C@H](Cc2ccccc2)CNC1=O)[C@@H](O)[C@H](O)[C@H](O)CO
30 | 8.5 | 0.501 nM (antagonist) |  | O=C1C[C@@H](NC[C@H](O)[C@H](O)[C@@H](O[C@H]2O[C@H](CO)[C@@H](O[C@@H]3O[C@@H](CO)[C@H](O)[C@@H](O)[C@@H]3O)[C@H](O)[C@H]2O)[C@H](O)CO)C(=O)NC[C@@H](Cc2ccccc2)NC(=O)[C@H](Cc2ccccc2)NC(=O)[C@H](Cc2c[nH]c3ccccc23)N1
31 | 8.2 | 1.26 nM (antagonist) |  | O=C1C[C@@H](NC[C@H](O)[C@@H](O)[C@H](O[C@@H]2O[C@H](CO)[C@H](O)[C@H](O)[C@H]2O)[C@H](O)CO)C(=O)NC[C@@H](Cc2ccccc2)NC(=O)[C@H](Cc2ccccc2)NC(=O)[C@H](Cc2c[nH]c3ccccc23)N1
32 | 9.2 | 0.501 nM (antagonist) |  | NC(=O)C1CCN(CC(=O)N[C@@H]2CC(=O)N[C@@H](Cc3c[nH]c4ccccc34)C(=O)N[C@@H](Cc3ccccc3)C(=O)N[C@H](Cc3ccccc3)CNC2=O)CC1
